# Source: ChEMBL document CHEMBL1156796, “Design, synthesis, and antihepatitis B virus activities of novel 2-pyridone derivatives” (J Med Chem, 2010)
# Tested on: Hepatitis B virus
# Assay: Antiviral activity against HBV infected in human HepG2(2.2.15) cells assessed as inhibition of HBsAg level after 9 days by ELISA
# Type: functional, organism-based
# Conditions: HepG2 2.2.15, 216 h
row,IC50 [µM],Compound
1,> 122,CCC/N=C(\c1ccc(=O)n(CCC)c1)c1ccc(OC)cc1O
2,846,COc1ccc(C(=O)c2ccc(=O)n(C(C)C)c2)c(O)c1
3,99,COc1ccc(C(=O)c2ccc(=O)n(C3CCCCC3)c2)c(O)c1
4,36,COc1ccc(C/N=C(\c2ccc(=O)n(Cc3ccc(OC)cc3)c2)c2ccc(OC)cc2O)cc1
5,13,COc1ccc(/C(=N/Cc2ccc(F)cc2F)c2ccc(=O)n(Cc3ccc(F)cc3F)c2)c(O)c1
6,> 110,CCOc1ccc(-n2cc(C(=O)c3ccc(OC)cc3O)ccc2=O)cc1
7,13,COc1ccc(C(=O)c2ccc(=O)n(-c3cc(C)ccc3C)c2)c(O)c1
8,> 110,COc1ccc(C(=O)c2ccc(=O)n(-c3ccc(C(C)=O)cc3)c2)c(O)c1
9,496,COc1ccc(/C(=N/Cc2ccc(F)c(F)c2)c2ccc(=O)n(Cc3ccc(F)c(F)c3)c2)c(O)c1

# Tested on: not listed separately
# Assay: Cytotoxicity against human HepG2(2.2.15) cells
# Type: cell-based
# Conditions: not given
row,Compound,CC50 [µM]
1,CCC/N=C(\c1ccc(=O)n(CCC)c1)c1ccc(OC)cc1O,120
2,COc1ccc(C(=O)c2ccc(=O)n(C(C)C)c2)c(O)c1,696
3,COc1ccc(C(=O)c2ccc(=O)n(C3CCCCC3)c2)c(O)c1,15
4,COc1ccc(C/N=C(\c2ccc(=O)n(Cc3ccc(OC)cc3)c2)c2ccc(OC)cc2O)cc1,32
5,COc1ccc(/C(=N/Cc2ccc(F)cc2F)c2ccc(=O)n(Cc3ccc(F)cc3F)c2)c(O)c1,10
6,CCOc1ccc(-n2cc(C(=O)c3ccc(OC)cc3O)ccc2=O)cc1,> 110
7,COc1ccc(C(=O)c2ccc(=O)n(-c3cc(C)ccc3C)c2)c(O)c1,0.5
8,COc1ccc(C(=O)c2ccc(=O)n(-c3ccc(C(C)=O)cc3)c2)c(O)c1,133
9,COc1ccc(/C(=N/Cc2ccc(F)c(F)c2)c2ccc(=O)n(Cc3ccc(F)c(F)c3)c2)c(O)c1,201

# Tested on: Hepatitis B virus
# Assay: Antiviral activity against HBV infected in human HepG2(2.2.15) cells assessed as inhibition of HBV DNA replication after 9 days by PCR
# Type: functional, organism-based
# Conditions: Hepatitis B virus, HepG2 2.2.15, 216 h; read-out: IC50
row,IC50 [µM],Compound
1,33.8,CCC/N=C(\c1ccc(=O)n(CCC)c1)c1ccc(OC)cc1O
2,170,COc1ccc(C(=O)c2ccc(=O)n(C(C)C)c2)c(O)c1
3,99.6,COc1ccc(C(=O)c2ccc(=O)n(C3CCCCC3)c2)c(O)c1
4,1,COc1ccc(C/N=C(\c2ccc(=O)n(Cc3ccc(OC)cc3)c2)c2ccc(OC)cc2O)cc1
5,3,COc1ccc(/C(=N/Cc2ccc(F)cc2F)c2ccc(=O)n(Cc3ccc(F)cc3F)c2)c(O)c1
6,0.206,CCOc1ccc(-n2cc(C(=O)c3ccc(OC)cc3O)ccc2=O)cc1
7,0.5,COc1ccc(C(=O)c2ccc(=O)n(-c3cc(C)ccc3C)c2)c(O)c1
8,11.2,COc1ccc(C(=O)c2ccc(=O)n(-c3ccc(C(C)=O)cc3)c2)c(O)c1
9,97.5,COc1ccc(/C(=N/Cc2ccc(F)c(F)c2)c2ccc(=O)n(Cc3ccc(F)c(F)c3)c2)c(O)c1

# Tested on: not listed separately
# Assay: Selectivity index, ratio of CC50 for human HepG2(2.2.15) cells to IC50 for HBV infected in human HepG2(2.2.15) cells assessed as inhibition of HBV DNA replication
# Type: functional
# Conditions: not given
row,Compound,Ratio CC50/IC50
1,CCC/N=C(\c1ccc(=O)n(CCC)c1)c1ccc(OC)cc1O,3.55
2,COc1ccc(C(=O)c2ccc(=O)n(C(C)C)c2)c(O)c1,4.09
3,COc1ccc(C(=O)c2ccc(=O)n(C3CCCCC3)c2)c(O)c1,0.15
4,COc1ccc(C/N=C(\c2ccc(=O)n(Cc3ccc(OC)cc3)c2)c2ccc(OC)cc2O)cc1,32
5,COc1ccc(/C(=N/Cc2ccc(F)cc2F)c2ccc(=O)n(Cc3ccc(F)cc3F)c2)c(O)c1,3.33
6,CCOc1ccc(-n2cc(C(=O)c3ccc(OC)cc3O)ccc2=O)cc1,>532
7,COc1ccc(C(=O)c2ccc(=O)n(-c3cc(C)ccc3C)c2)c(O)c1,1
8,COc1ccc(C(=O)c2ccc(=O)n(-c3ccc(C(C)=O)cc3)c2)c(O)c1,11.88
9,COc1ccc(/C(=N/Cc2ccc(F)c(F)c2)c2ccc(=O)n(Cc3ccc(F)c(F)c3)c2)c(O)c1,2.07

# Tested on: not listed separately
# Assay: Selectivity index, ratio of CC50 for human HepG2(2.2.15) cells to IC50 for HBV infected in human HepG2(2.2.15) cells assessed as inhibition of HBeAg
# Type: functional
# Conditions: not given
row,Compound,Ratio CC50/IC50
1,CCC/N=C(\c1ccc(=O)n(CCC)c1)c1ccc(OC)cc1O,<1
2,COc1ccc(C(=O)c2ccc(=O)n(C(C)C)c2)c(O)c1,<0.82
3,COc1ccc(C(=O)c2ccc(=O)n(C3CCCCC3)c2)c(O)c1,20.55
4,COc1ccc(C/N=C(\c2ccc(=O)n(Cc3ccc(OC)cc3)c2)c2ccc(OC)cc2O)cc1,16
5,COc1ccc(/C(=N/Cc2ccc(F)cc2F)c2ccc(=O)n(Cc3ccc(F)cc3F)c2)c(O)c1,0.25
6,CCOc1ccc(-n2cc(C(=O)c3ccc(OC)cc3O)ccc2=O)cc1,>1.99
7,COc1ccc(C(=O)c2ccc(=O)n(-c3cc(C)ccc3C)c2)c(O)c1,0.01
8,COc1ccc(C(=O)c2ccc(=O)n(-c3ccc(C(C)=O)cc3)c2)c(O)c1,0.17
9,COc1ccc(/C(=N/Cc2ccc(F)c(F)c2)c2ccc(=O)n(Cc3ccc(F)c(F)c3)c2)c(O)c1,<0.5

# Tested on: Hepatitis B virus
# Assay: Antiviral activity against HBV infected in human HepG2(2.2.15) cells assessed as inhibition of HBeAg level after 9 days by ELISA
# Type: functional, organism-based
# Conditions: HepG2 2.2.15, 216 h
row,IC50 [µM],Compound
1,> 122,CCC/N=C(\c1ccc(=O)n(CCC)c1)c1ccc(OC)cc1O
2,> 846,COc1ccc(C(=O)c2ccc(=O)n(C(C)C)c2)c(O)c1
3,0.73,COc1ccc(C(=O)c2ccc(=O)n(C3CCCCC3)c2)c(O)c1
4,2,COc1ccc(C/N=C(\c2ccc(=O)n(Cc3ccc(OC)cc3)c2)c2ccc(OC)cc2O)cc1
5,40,COc1ccc(/C(=N/Cc2ccc(F)cc2F)c2ccc(=O)n(Cc3ccc(F)cc3F)c2)c(O)c1
6,55,CCOc1ccc(-n2cc(C(=O)c3ccc(OC)cc3O)ccc2=O)cc1
7,38,COc1ccc(C(=O)c2ccc(=O)n(-c3cc(C)ccc3C)c2)c(O)c1
8,774,COc1ccc(C(=O)c2ccc(=O)n(-c3ccc(C(C)=O)cc3)c2)c(O)c1
9,> 403,COc1ccc(/C(=N/Cc2ccc(F)c(F)c2)c2ccc(=O)n(Cc3ccc(F)c(F)c3)c2)c(O)c1

# Tested on: not listed separately
# Assay: Selectivity index, ratio of CC50 for human HepG2(2.2.15) cells to IC50 for HBV infected in human HepG2(2.2.15) cells assessed as inhibition of HBsAg
# Type: functional
# Conditions: not given
# Outline: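 MTT at 5 g/L added 4 h before lysis in 10% SDS/50% DMF, pH 7.2, with OD read at 570 nm. IC50: HBsAg in day-9 supernatants measured by ELISA. SI = CC50/IC50.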
row,Compound,Ratio CC50/IC50
1,CCC/N=C(\c1ccc(=O)n(CCC)c1)c1ccc(OC)cc1O,<1
2,COc1ccc(C(=O)c2ccc(=O)n(C(C)C)c2)c(O)c1,0.82
3,COc1ccc(C(=O)c2ccc(=O)n(C3CCCCC3)c2)c(O)c1,0.15
4,COc1ccc(C/N=C(\c2ccc(=O)n(Cc3ccc(OC)cc3)c2)c2ccc(OC)cc2O)cc1,0.89
5,COc1ccc(/C(=N/Cc2ccc(F)cc2F)c2ccc(=O)n(Cc3ccc(F)cc3F)c2)c(O)c1,0.77
6,COc1ccc(C(=O)c2ccc(=O)n(-c3cc(C)ccc3C)c2)c(O)c1,0.04
7,COc1ccc(C(=O)c2ccc(=O)n(-c3ccc(C(C)=O)cc3)c2)c(O)c1,<1.21
8,COc1ccc(/C(=N/Cc2ccc(F)c(F)c2)c2ccc(=O)n(Cc3ccc(F)c(F)c3)c2)c(O)c1,0.41
